test: Toxicity liver stage against HepG2, at 10uM; assay type: cell-based; set-up: test concentration 10 uM, cell line HepG2-A16-CD81EGFP; conditions: human, HepG2-A16-CD81EGFP cells; read-out: INHIBITION
Summary of the method: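 Uninfected HepG2-A16-CD81EGFP cells, 3 × 10^3 per well, 1536-well, plated on prespotted compound at 10 μM final, parasite-free screening media added to match infected plates; puromycin 10 μM positive, DMSO 0.5% negative; run in parallel with 48 h PbLuc assay at 37 °C, 5% CO2; viability by CellTiter-Glo luminescence, normalized to controls.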

Structure (SMILES) | cytotoxicity at 10 µM [%]
CS(=O)(=O)Cc1cccc(C(=O)NCC2Cc3ccccc3O2)c1 (configuration not stated) | -16.5
O=C1NCCCc2[nH]c(Cc3cccc(F)c3)nc21 | -3.47
COCCS(=O)(=O)NCc1ccc(N(C)C)c(C)c1 | -8.35
c1ccc(CCNCC2Cn3nncc3CO2)cc1 (configuration not stated) | 7.61
COCCCN(Cc1cnc(N2CCCC2)nc1)C1CCN(C)CC1 | -10.3
Cc1cnn(CCNCC(O)COc2ccc(Cl)cc2Cl)c1 (configuration not stated) | -1.76
Cc1cc(C)n(CC2CCCN2C(=O)c2cnn(C)c2C2CC2)n1 (configuration not stated) | -0.489
Cc1cccnc1CN1CCN(c2noc(-c3ccccc3)n2)CC1 | 8.09
Cc1noc(Cl)c1CCC(=O)N1CCN(c2cnccn2)CC1 | -3.5
CC1CCN(S(=O)(=O)N2CCCN(CC3CCCO3)CC2)CC1 (configuration not stated) | -5.15
Cc1cccn2c(=O)cc(OC(=O)c3ccccc3)nc12 | 0.64
Cc1cncc(C2CCCN(C(=O)c3cn(C)nc3C)C2)n1 (configuration not stated) | -7.91
CC(=O)N1CCC(n2nccc2-c2cnc(NCCO)nc2)CC1 | -1
CN1C[C@@H](n2cnc(-c3ccccc3)c2-c2ccccn2)C[C@H]1C(=O)O | 0.322
CC(C)OC(=O)CC(NC(=O)CCn1cccn1)c1ccccc1 (configuration not stated) | -12.2
COC(=O)c1ccc(S(=O)(=O)N2CCC(Oc3cccnn3)CC2)cc1 | -4.83
CCn1c(CN2CCCC2)nnc1C1CCN(Cc2cccnc2)CC1 | 3.33
O=C(CCN1CCCO1)N1CCCC(CO)(CCCc2ccccc2)C1 (configuration not stated) | 2.76
CCc1nc(CN2CCCN(Cc3nnc(C4CC4)o3)CC2)no1 | -9.26
Cc1noc(C)c1CN(C)c1nc(C2CCCC2)nc2c1cnn2C | 22.2
Fc1ccc(-c2nc(CN3CCOC(Cn4cccn4)C3)co2)cc1 (configuration not stated) | -3.78
COc1ccc(C(=O)N(C)Cc2c(C)noc2C)cn1 | -12.9
CN1CCOC(CNCc2nc(-c3ccoc3)no2)C1 (configuration not stated) | -5.27

Structure (SMILES) | cytotoxicity at 10 µM [%]
COc1ccc(-c2cnc(CN3CCCC3Cn3cncn3)o2)cc1 (configuration not stated) | 3.41
O=C1CSC(c2ccc(O)cc2)c2c(n(C3CCOCC3)[nH]c2=O)N1 (configuration not stated) | 2.84
Cn1ncc2ccc(C3CCCN(Cc4cccs4)C3)nc21 (configuration not stated) | 1.88
Cc1cnc(CN(C)C2CCN(Cc3sc(C)nc3C)C2)o1 (configuration not stated) | 3.45
Cc1ccc(CNC(=O)NCc2cccnc2N(C)C)s1 | -4.15
C[C@@H]1CN(Cc2c[nH]c(CC3CCCC3)n2)CC[C@]1(C)O | 3.69
Nc1ccnc(N2CCC(Cc3ccccc3Cl)(C(=O)O)CC2)n1 | 2.8
COc1cc(N2CC3(CCN(S(=O)(=O)C4CC4)C3)C2)ncn1 | 7.34
CC(Cn1ccnc1)NCc1ccc2nonc2c1 (configuration not stated) | 2.57
c1cnc(-c2noc(C3CN(Cc4ccc5c(c4)CCO5)C3)n2)nc1 | 0.488
O=C(NC1CCCC1)c1nc2c(o1)CN(C(=O)CO)C2 | 10
COc1ccc(NC(=O)CCC2CCCN(Cc3ncon3)C2)cc1Cl (configuration not stated) | -6.12
COc1ccc(CCn2cnnc2[S+](C)[O-])cc1 (configuration not stated) | 3.4
CC1(C)OC(=O)N(CCCOc2ccc(F)cc2)C1=O | 0.17
O=C(COCc1nc(-c2ccncc2)no1)N1CCOCC1 | -7.08
O=C(c1n[nH]c2c1CN(C1CCOCC1)CC2)N1CCCC1 | -2.39
O=C(Cn1ccc2ccccc21)N1CCC(Oc2ncccc2Br)CC1 | 4.51
CCc1nc(CN2CCCN(C(=O)c3ccnc(C)n3)CC2)cs1 | -13.4
CCOCC1CN(C(=O)Cc2ccccn2)Cc2cnn(C)c21 (configuration not stated) | 6.9
CC(=O)N1CCCN(C(=O)NCCCc2cn[nH]c2C)CC1 | -9.67
CNC(=O)N1Cc2cc(F)ccc2C2(CCN(C)CC2)C1 | 0.595
COc1cccc(N2CCN(C(=O)CN(C)c3cnccn3)CC2)c1 | -15.2
CC(=O)NCC(=O)N1Cc2nccn2CC(Cn2cccn2)C1 (configuration not stated) | 2.44

Structure (SMILES) | cytotoxicity at 10 µM [%]
Clc1ccc(CN2CCCC2Cn2cncn2)c2ncccc12 (configuration not stated) | -9.66
COCc1nc2n(n1)CCCC2Nc1nc(C)ns1 (configuration not stated) | -3.32
O=C(CCc1ccc(Cl)cc1)N[C@@H]1CC[C@@H](O)[C@@H]1O | 3.85
CNC(=O)c1ccc(=O)n(Cc2csc(C(C)(C)C)n2)c1 | 6.8
CCOC(C)c1nc(CN2CCN(c3ncc(C)cn3)CC2)cs1 (configuration not stated) | -0.509
O=C(CCOCC(F)(F)F)N1CCCC1c1noc(C2CC2)n1 (configuration not stated) | 0.111
CCn1cc(S(=O)(=O)N2CCN(S(=O)(=O)c3ccc(Br)s3)CC2)cn1 | 6.24
O=C(CCn1c(=O)oc2ccccc21)NCC(O)c1ccc(F)c(F)c1 (configuration not stated) | -12.5
Cc1nc(CNCC2Cn3nncc3CO2)cs1 (configuration not stated) | -93.2
Cc1cc(C)c(C#N)c(NCCSc2nncn2C)n1 | -1.01
CSCCC(NC(N)=O)C(=O)Nc1ccc(-n2cccn2)nc1 (configuration not stated) | 4.78
COc1ccc([C@@H]2CN(Cc3cccnc3N)C[C@H]2NC(C)=O)cc1 | 0.0652
CS(=O)(=O)N1CCC(OCCCc2ccccc2)C1 (configuration not stated) | 8.13
CC(=O)NC(Cc1c[nH]c2cc(F)ccc12)C(=O)Nc1nncs1 (configuration not stated) | 1.22
CC(C(=O)Nc1ccc(C#N)cc1)N1CCc2ccccc21 (configuration not stated) | -1.5
O=C(c1sccc1-n1cnnn1)N1CCC(Cc2ccccc2)CC1 | 9.49
Cc1cccc(CS(=O)(=O)c2nnc(N3CCOCC3)s2)c1 | -3.48
O=C(NCc1cccnc1N1CCCCC1)c1ccc2cc[nH]c2c1 | 4.1
CCC(C)N(Cc1sccc1C)C(=O)c1cc(N)ccn1 (configuration not stated) | 9.8
CC(=O)N1CCO[C@@H]2CN(Cc3ccccc3Cl)C[C@@H]2C1 | -110
COCc1nc(C(=O)N2CCN(Cc3ccsc3)CC2)cs1 | -0.684
O=C(NCc1cccc(F)c1F)c1cc(CN2CCCC(O)C2)on1 (configuration not stated) | -45.9
CC(C)Nc1ncnc2c1CCN(C(=O)c1ccccc1F)CC2 | -86.7

Structure (SMILES) | cytotoxicity at 10 µM [%]
CC(=O)N1N=C(c2ccccc2)OC1C(=O)N(C)Cc1ccccc1 (configuration not stated) | 2.37
CN(C)C(C)(C)CNC(=O)C(C)(C)c1ccccc1F | -11.2
Cc1cccc(C(=O)NCC2CCS(=O)(=O)C2)n1 (configuration not stated) | -6.21
Fc1ccc(CN2CC[C@H]3O[C@@H](COCc4cccnc4)CC[C@H]32)cc1 | -70
Cc1nccn1-c1ccc(NS(=O)(=O)c2cnn(C(C)C)c2)cn1 | -5.05
COCCNC(=O)Cn1cc(OCc2ccc(F)cc2)c(=O)cc1CO | 2.73
Cc1cc(CNC(=O)N2CCN(c3ccc(Cl)cn3)CC2)c(C)o1 | 13.9
COc1cccc(CN(C)Cc2nc3cc(C)ccc3[nH]2)c1O | 2.74
Cc1cnn(C2CCCN(C(=O)CCc3c(C)noc3C)C2)c1 (configuration not stated) | -17.2
Cc1ccnc(NC(=O)c2cccc(OCc3nnnn3C)c2)c1 | -0.319
Cc1csc(C2(NCCC(=O)N3CCOCC3)CCCC2)n1 | -11.4
CCn1cc(-n2cc3nc(N)[nH]cc-3c2=O)cn1 | 3.15
CCO[C@H]1C[C@@H](O)C12CCN(C1Cc3ccccc3C1)CC2 | 4.54
NC(=O)CN1CCC(C(=O)NCc2nc(-c3ccc(F)cc3)cs2)CC1 | -5.79
COCc1cnc2n1CCN(C(=O)c1cnc3ccccc3c1)C2C (configuration not stated) | -110
Cc1cc(NC(=O)CNC(C)(C)c2nc(C)c(C)s2)no1 | 13.3
Cc1c(C(=O)NC2CCCOc3cc(Cl)ccc32)cnn1C (configuration not stated) | -0.572
N#Cc1ccc(OCCN2CCNC(=O)C2c2cccs2)cc1 (configuration not stated) | -2.62
COC(=O)c1ccc(N2CCN(CCC#N)C(C)C2)cc1 (configuration not stated) | -11.3
Cc1nccn1C1CCCN(C(=O)CCCNc2ncccn2)C1 (configuration not stated) | -6.42
CCC(C)Oc1cc(C(=O)Nc2nccs2)ccn1 (configuration not stated) | -6.19
CC(C)CCNC(=O)Cc1cnc(-n2cccc2)s1 | -2.49
CC(=O)Nc1c(C)noc1C=Cc1ccc(S(=O)(=O)N2CCCC2)cc1 | 0.931

Structure (SMILES) | cytotoxicity at 10 µM [%]
CCCc1nnc2sc(C3CCS(=O)(=O)CC3)nn12 | 1.4
CCOc1ccc(-c2ccc3c(c2)OCO3)cc1C(N)=O | 5.17
O=S(=O)(N1CCCC1)N1CC(c2ccnc(Nc3ccccn3)n2)C1 | 11.8
CC(O)CNCc1ccc(OCc2ccc3c(c2)OCCO3)cc1 (configuration not stated) | -4.61
CN(CC1CCN(CCO)CC1)CC(O)c1ccc(F)cc1 (configuration not stated) | -52.8
Nc1nccc(-c2cccc3ccnn23)n1 | -3.81
O=C(c1ccc(=O)[nH]c1)N1CCc2c(nc(-c3cccnc3)[nH]c2=O)C1 | 9.84
COc1cc(C)sc1C(=O)NCCC(=O)N(C)Cc1ccccc1 | -8.78
O=C(c1ccc[nH]1)N1CCCn2c(CNC3CCC3)nnc2C1 | -105
COC(=O)c1cccc(NS(=O)(=O)c2cnc(NC(C)=O)s2)c1 | 7.21
O=C(NCCNc1ncccn1)C1CCN(CC(F)(F)F)CC1 | -5.6
COCCN1CCC(Nc2ccc(C#N)cc2F)CC1 | -3.68
O=C(c1cc[nH]n1)N1CCCC1c1ccccn1 (configuration not stated) | -22.5
CN(CCc1cnn(C)c1)C(=O)Cn1c(=O)[nH]c2ccccc21 | 4.5
Cc1cc(-c2cnn(CCNC(=O)c3cnn(C)c3)c2C2CC2)on1 | -5.58
CNC(=O)[C@H]1C[C@@H]2CN(Cc3c(C)noc3C)C[C@@H]2N1C(C)=O | -108
Cc1nsc(N2CCCN(C(=O)NCc3cc(C)on3)CC2)n1 | -1.63
O=C(Cc1ccc(O)c(Cl)c1)N1CCN(CC2CC2)[C@@H]2CS(=O)(=O)C[C@@H]21 | 5.84
Cc1cc(C)n(CC2CCCN2CCc2ccncc2)n1 (configuration not stated) | -15.5
CCN(C(=O)C(C)S(=O)(=O)Cc1nc(C)no1)c1ccccc1 (configuration not stated) | 4.03

Source: ChEMBL document CHEMBL4513216, “Probing the Open Global Health Chemical Diversity Library for Multistage-Active Starting Points for Next-Generation Antimalarials” (ACS Infect Dis, 2020)
